Article PMC4303305 (Biochemistry, 2014)
Like-named read-outs stand apart in the source and are kept apart here.

Legend:
[1] = cited from earlier work
[2] = Size-exclusion FPLC retention of nitrophorins, mutants and ligand complexes; format: physicochemical, Rhodnius prolixus; conditions: pH 5.0
Outline: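 Analytical run on Superdex75 at 4 °C in 100 mM sodium acetate, NaCl added to 220 mM total ionic strength. Protein at 1 mM was run at pH 5.0, 5.25, 5.5 and 5.75. Separately, protein from 1 to 0.025 mM was run at pH 5.0. Elution position compared with molecular weight standards.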

[3] = format: physicochemical, Rhodnius prolixus
Outline: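 Recombinant nitrophorin refolded from inclusion bodies, reconstituted with excess hemin at pH 7.5, then purified by size-exclusion at pH 5.0. ¹H{¹⁵N} HSQC spectra recorded across pH: 0.2 mM protein at pH 5.0, 5.5 and 6.0; 0.8 mM at pH 6.5. pH 6.5 peaks assigned from pH 7.3 assignments, following cross-peaks through intermediate spectra. NO-bound sample run at 3.7 mM and after dilution to 0.88 mM.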

[4] = Stopped-flow kinetics of release of NO from the nitrophorins; format: binding, Rhodnius prolixus; conditions: for NO Kd (NO dissociation): 5–10 μM in 100 mM sodium phosphate buffer
Outline: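 Stopped-flow measurement of NO release from NO-bound nitrophorins with native or M0-bearing N-termini. Dissociation Kd obtained at pH 5.0 and 7.5 in dilute solution, 5–10 μM protein in 100 mM sodium phosphate buffer.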

Kd for the loss of NO from NP4, times that from NP1 ([4]; pH 5.0): 0.6
NO Kd (NO dissociation) ([4]; pH 5.0): 0.020 ± 0.003 s^–1
Kd for the loss of NO from NP4, times that of NP1 ([4]; pH 7.5): 1.4
NO Kd (NO dissociation) ([4]; pH 7.5): 1.60 ± 0.11 s^–1
B1: NP4: NO-carrying heme protein from the salivary glands of Rhodnius prolixus, recombinant, N-terminus ACTK... (protein)
chain: ACTKNAIAQTGFNKDKYFNGDVWYVTDYLDLEPDDVPKRYCAALAAGTASGKLKEALYHYDPKTQDTFYDVSELQVESLGKYTANFKKVDKNGNVKVAVTAGNYYTFTVMYADDSSALIHTCLHKGNKDLGDLYAVLNRNKDAAAGDKVKSAVSAATLEFSKFISTKENNCAYDNDSLKSLLTK
NO Kd (NO dissociation) ([1]; column pH 7.5, measured at pH 8.0 rather than pH 7.5 (footnote a)): 2.6 ± 0.1 ^a s^–1
NO Kd (NO dissociation) ([1]; pH 5.0, ref 17): 0.14 ± 0.01 s^–1
monomer or dimer on the size-exclusion column ([2]; 1 mM): pure dimer
monomer or dimer on the size-exclusion column ([2]; serial dilution to 0.025 mM): fairly pure monomer
monomer in 1H{15N} HSQC spectrum ([3]; pH 5.0, 0.2 mM): some monomer present
oligomeric state in solution ([3]; pH 5.6, 0.5 mM, absence of NO): mainly monomeric
dimer in 1H{15N} HSQC spectrum ([3]; pH 6.5, 0.8 mM): not detectable
state of the dimer ([3]; pH 7.3, 3.7 mM, absence of NO): completely dissociated to monomer
